PMI act hi M6P: increases human PMI activity with near-saturating mannose 6-phosphate | P34949 | coupled PMI enzyme assay, resazurin fluorescence, 20 min; active compounds read high; 1 = untreated enzyme, 0 = substrate-free blank | activation factor at 20 µM | actives 0.34% (n = 190,000) | AID 1216;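 active = activation factor of 2 or more at 20 µM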
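Test system: human phosphomannose isomerase with PGI, G6PDH, diaphorase coupling enzymes / Doses: 20 µM compound, 1% DMSO / Times: enzyme reaction with compound 20 min at room temperature / Measured by: Diaphorase-driven resazurin-to-resorufin fluorescence, excitation 544, emission 590 nm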
KCC2 mod: KCC2 (human) Cl- transport modulation; Q9H2X9; KCC2 cells, thallium flux FluoZin-2 fluorescence; B-score of Tl+ flux slope (higher = more flux/activation; lower = inhibition) at 10 µM; actives 2.2% (n = 190,000); AID 1456;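 active = thallium flux slope and its plate-corrected score both differing from the plate sample mean at a set confidence after two filtering rounds, in either direction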;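 note: slope of fluorescence scaled to starting intensity during 10 to 20 s after thallium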
ROMK mod: modulates human ROMK potassium channel activity | P48048 | B-score at 10 µM | Tet-inducible ROMK, thallium flux fluorescence; actives lie on both sides | actives 2% (n = 130,000);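 active = signal ratio slope over the read window, or its plate-corrected B-score, at least 3 SD from the plate mean, either direction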;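 note: B-score of the F/F0 ratio slope over 7 to 12 s after thallium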
ABCG2 inh: human ABCG2 inhibition, ABCB1 as counter-screen. AID 1325. actives 0.1% (n = 190,000). IgMXP3 cells, JC-1 efflux, flow cytometry. inhibition, % at 6.6 µM. Q9UNQ0;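 active = inhibition above 80%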;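 note: 0% = DMSO and 100% = nicardipine control wells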
Target sequence (Q9UNQ0 whole entry, looked up): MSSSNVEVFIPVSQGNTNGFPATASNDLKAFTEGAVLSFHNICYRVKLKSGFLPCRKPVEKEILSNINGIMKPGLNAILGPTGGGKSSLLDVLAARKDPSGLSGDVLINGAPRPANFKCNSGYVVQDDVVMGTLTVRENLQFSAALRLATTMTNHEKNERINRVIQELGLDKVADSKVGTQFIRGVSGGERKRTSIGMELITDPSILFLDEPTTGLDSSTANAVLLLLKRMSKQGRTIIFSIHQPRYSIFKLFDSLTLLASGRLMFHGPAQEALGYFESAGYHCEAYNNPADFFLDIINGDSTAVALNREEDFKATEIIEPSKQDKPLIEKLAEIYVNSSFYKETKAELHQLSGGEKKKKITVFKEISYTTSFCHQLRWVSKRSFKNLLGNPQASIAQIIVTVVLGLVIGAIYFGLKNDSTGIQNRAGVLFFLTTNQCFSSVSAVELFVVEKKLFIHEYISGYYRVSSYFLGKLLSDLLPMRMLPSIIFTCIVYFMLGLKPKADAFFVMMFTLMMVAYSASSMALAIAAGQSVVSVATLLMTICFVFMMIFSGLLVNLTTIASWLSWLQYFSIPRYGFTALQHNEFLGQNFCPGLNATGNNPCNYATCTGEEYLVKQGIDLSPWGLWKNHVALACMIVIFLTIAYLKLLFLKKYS
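Test system: IgMXP3 (ABCG2) plus far-red-tagged CCRF-Adr (ABCB1) cells. Reagent: JC-1 dye as substrate. Timing: 10 min exposure at 25 °C with rotation, no wash. Measured by: flow cytometric JC-1 green MFI at 530 nm. Read-out: percent efflux inhibition, scaled nicardipine 100% to DMSO 0%. Control set: nicardipine and DMSO wells.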
ABCB1 block: inhibitors of human ABCB1 transporter, ABCG2 counter-screen; P08183; CCRF-Adr cells, JC-1 efflux, flow cytometry; inhibition, % at 6.6 µM; actives 0.067% (n = 190,000); AID 1326; in the data active = inhibition above about 40%;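 note: 0% = vehicle and 100% = reference inhibitor; higher value means more JC-1 retained so stronger ABCB1 efflux block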
PMI act: phosphomannose isomerase (human) activation; actives 0.005% (n = 190,000); AID 1214; activation factor at 20 µM; purified human PMI, coupled resazurin fluorescence, 20 min; active compounds read high; 1 = vehicle control, 0 substrate-free wells; P34949;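 active = activation factor of 2 or more at 20 µM, relative to plate controls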
ROMK retest: human ROMK channel modulation, retest confirmation. AID 1917. normalized thallium flux (F/F0 slope) at 10 µM. shares compounds with ROMK mod. actives 54% (n = 3,000). ROMK thallium flux, fluorescence ratio; active compounds read low;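 active = Flux at 10 µM at least 3 SD below or above vehicle control mean in one or both replicates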
* hit, by the source's call; ? = inconclusive; nt = not tested or not shown. An excerpt weighted towards active compounds, which were near 3.3% of everything screened.

SMILES | PMI act hi M6P | KCC2 mod | ROMK mod | ABCG2 inh | ABCB1 block | PMI act | ROMK retest
CCCCOC(=O)c1ccc(O)cc1 | 1 | 0.58 | 0.443 | -1.0 | 0.7 | 1.1 | nt
COc1ccc(CCNC(=O)C2CCN(c3nccc(C)n3)CC2)cc1 | 1.1 | -0.691 | 0.147 | 20.5 | 0.9 | 1 | nt
CCOC(=O)c1ccc(NC(=O)C(=O)NCc2ccccn2)cc1 | 0.9 | 0.0068 | 0.434 | 3.7 | 0.7 | 0.9 | nt
N#CC1(c2ccc(NC(=O)c3ccccc3)cc2)CCCC1 | 0.9 | 0.974 | 2.34* | 5.2 | 1.0 | 0.9 | 0.0938
Nc1ccc2c(c1)Oc1ccccc1C=C2 | 0.9 | -2.62 | -3.17* | -1.9 | -0.8 | 1 | 0.0703
C=CCOC(=O)C1=C(C)NC(=O)NC1c1cn(-c2ccccc2)nc1-c1cccs1 (configuration not stated) | 0.9 | -0.0828 | -3.03* | 1.2 | 0.3 | 0.9 | 0.0612*
OCCC1CN(Cc2ccc(Oc3ncccn3)cc2)CCN1Cc1ccc(F)c(F)c1 (configuration not stated) | nt | -0.493 | nt | nt | nt | nt | nt
COc1cc(CNCCCN2CCOCC2)cc(Br)c1OCc1ccc(Cl)cc1 | 1.1 | 0.0583 | -3.81* | 2.5 | 0.7 | 1.1 | ?
Cc1cc(-c2n[nH]c(=S)n2/N=C/c2ccc(C)s2)n[nH]1 | 1 | 0.414 | 0.606 | -1.0 | -0.1 | 0.9 | nt
CC(C)OC(=O)CSc1nnc(CNc2nc(-c3ccccc3)cs2)n1C | 1 | nt | -2.68* | 5.8 | 1.2 | 1 | 0.0621*
Cc1n[nH]c(C)c1CCC(=O)N/N=C/C=C/c1ccccc1 | 1 | 0.273 | 1.06 | 10.9 | 1.3 | 1 | nt
O=C(Cc1ncc(C(F)(F)F)cc1Cl)NCCc1ccccc1 | 1 | -1.29 | -0.369 | 0.8 | 0.3 | 1 | nt
COCCn1nnnc1C(c1cccc(C(F)(F)F)c1)N1CCN(Cc2ccccc2)CC1 (configuration not stated) | 1.1 | -0.293 | -3.94* | 1.8 | 0.7 | 1 | 0.0537*
Cn1c(N2CCOCC2)nc2c1c(=O)n(Cc1ccc(Cl)c(Cl)c1)c(=O)n2C | 0.8 | -0.075 | -3.75* | 4.2 | 1.2 | 0.8 | 0.0678*
O=c1c2sccc2nc(SCc2cc(=O)n3ccccc3n2)n1Cc1ccccn1 | 1 | -0.452 | 1.25 | 13.9 | -0.6 | 1.1 | nt
Cc1ccc(NC(=O)Cc2ncc(C(F)(F)F)cc2Cl)cc1Cl | 1 | 0.00696 | nt | 2.1 | 0.5 | 1 | 0.0675*
COC(=O)CCn1c(C)cc(C(=O)COc2ccccc2C(N)=O)c1C | 1 | -0.457 | -5.37* | 2.0 | 0.5 | 1.1 | ?
CC(=O)NC(=S)NNC(=O)CCc1ccccc1 | 0.9 | 0.865 | 0.469 | -5.9 | -1.7 | 0.7 | nt
CC(=O)NNc1nc(-c2ccc(C)cc2)cs1 | 1.1 | -1.12 | -0.106 | 14.0 | 1.1 | 1.2 | nt
COc1ccc(NC(=O)C2CCN(C(=O)c3cccs3)CC2)c(OC)c1 | 1 | 0.0431 | nt | 1.9 | 0.6 | 0.9 | nt
CCc1sc(C(=O)Nc2ccccc2N2CCOCC2)cc1C | 1 | -0.657 | -2.64* | 3.8 | 0.5 | 1 | 0.064*
Cc1cc(/C=N/NC(N)=S)c(C)n1-c1ccc(Cl)cc1 | 1.1 | 0.355 | 1.7* | 7.0 | 1.0 | 1.1 | 0.091
COc1ccccc1/C=C/C=N/n1c(-c2ccc(C)cc2)n[nH]c1=S | 1 | 3.26 | nt | -5.5 | -1.7 | 1 | nt
Cn1c(=O)c2c(ncn2Cc2ccc(Cl)c(Cl)c2)n(C)c1=O | 1 | -0.0513 | -2.12* | 26.0 | 1.0 | 1 | ?
N=c1n(CCO)c2ccccc2n1CCOc1ccc(Cl)cc1Cl | 1 | nt | nt | 2.9 | 1.1 | 1 | 0.0494*
Cn1c(=O)c2sccc2n2c(CCCC(=O)NCc3ccc4c(c3)OCO4)nnc12 | 0.9 | nt | 0.128 | 0.8 | 0.3 | 0.9 | nt
O=C(CCn1c(=O)oc2ccccc21)NCCN1CCc2ccccc2C1 | 1 | -0.417 | nt | 1.2 | 0.5 | 0.9 | nt

Compound activity from PubChem BioAssay.
